Assay results: ChEMBL document CHEMBL1126803, “Stereospecific and selective 5-HT2 antagonism in a series of 5-substituted trans-1-piperazino-3-phenylindans” (J Med Chem, 1993)

Columns and labels:
[1] = molecular target: Serotonin 2 (5-HT2) receptor (Rattus norvegicus, UniProt P30994+P08909+P14842); assay: Displacement of [3H]ketanserin from 5-hydroxytryptamine 2 receptor in rat cortical membranes; assay type: cell membranes, Membrane
Procedure, shortened: (§1)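 Radioligand displacement from rat brain membranes: 3H-ketanserin on cortical membranes (5-HT2), 3H-prazosin on whole brain membranes (alpha1), 3H-spiperone on striatal membranes (D2). Two full concentration-effect curves per compound, each with five test drug concentrations in triplicate spanning three decades. IC50 estimated from curves on a log-concentration scale. Outliers beyond 3 times the sd-ratio were discarded after extra determinations.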

[2] = molecular target: T1, Adrenergic receptor alpha-1 (Rattus norvegicus, UniProt P15823+P23944+P43140); assay: Displacement of [3H]prazosin from alpha-1 adrenoceptors in whole rat brain membranes; assay type: cell membranes; procedure, shortened: as §1
T1 sequence (P15823 whole entry): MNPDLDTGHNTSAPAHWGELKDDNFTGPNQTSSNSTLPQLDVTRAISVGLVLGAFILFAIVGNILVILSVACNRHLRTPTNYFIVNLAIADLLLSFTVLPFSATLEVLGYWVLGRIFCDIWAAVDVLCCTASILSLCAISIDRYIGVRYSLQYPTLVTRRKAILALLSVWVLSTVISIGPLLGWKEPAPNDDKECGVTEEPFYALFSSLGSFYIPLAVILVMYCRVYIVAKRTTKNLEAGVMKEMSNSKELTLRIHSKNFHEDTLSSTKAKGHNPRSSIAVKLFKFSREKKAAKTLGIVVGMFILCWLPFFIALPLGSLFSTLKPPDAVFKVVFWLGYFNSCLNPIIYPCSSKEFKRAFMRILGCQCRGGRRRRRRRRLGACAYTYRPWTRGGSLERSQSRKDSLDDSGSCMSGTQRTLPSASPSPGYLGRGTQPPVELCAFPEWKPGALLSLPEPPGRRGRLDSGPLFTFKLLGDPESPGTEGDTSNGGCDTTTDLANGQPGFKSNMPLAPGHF
T1 sequence (P23944 whole entry): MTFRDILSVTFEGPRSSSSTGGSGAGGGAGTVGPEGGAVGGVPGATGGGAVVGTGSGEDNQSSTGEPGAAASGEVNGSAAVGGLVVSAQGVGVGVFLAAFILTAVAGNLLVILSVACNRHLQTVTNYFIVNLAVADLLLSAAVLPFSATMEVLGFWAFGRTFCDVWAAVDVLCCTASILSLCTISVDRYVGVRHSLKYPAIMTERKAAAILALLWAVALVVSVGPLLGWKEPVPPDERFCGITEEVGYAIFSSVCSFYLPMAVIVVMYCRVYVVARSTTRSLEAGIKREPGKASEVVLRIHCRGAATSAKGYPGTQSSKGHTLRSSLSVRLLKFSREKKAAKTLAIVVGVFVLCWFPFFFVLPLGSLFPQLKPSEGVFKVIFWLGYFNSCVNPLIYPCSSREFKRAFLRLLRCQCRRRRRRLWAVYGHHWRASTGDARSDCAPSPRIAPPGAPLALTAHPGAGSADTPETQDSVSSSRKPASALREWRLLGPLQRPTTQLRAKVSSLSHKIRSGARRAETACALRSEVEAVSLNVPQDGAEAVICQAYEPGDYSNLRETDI
T1 sequence (P43140 whole entry): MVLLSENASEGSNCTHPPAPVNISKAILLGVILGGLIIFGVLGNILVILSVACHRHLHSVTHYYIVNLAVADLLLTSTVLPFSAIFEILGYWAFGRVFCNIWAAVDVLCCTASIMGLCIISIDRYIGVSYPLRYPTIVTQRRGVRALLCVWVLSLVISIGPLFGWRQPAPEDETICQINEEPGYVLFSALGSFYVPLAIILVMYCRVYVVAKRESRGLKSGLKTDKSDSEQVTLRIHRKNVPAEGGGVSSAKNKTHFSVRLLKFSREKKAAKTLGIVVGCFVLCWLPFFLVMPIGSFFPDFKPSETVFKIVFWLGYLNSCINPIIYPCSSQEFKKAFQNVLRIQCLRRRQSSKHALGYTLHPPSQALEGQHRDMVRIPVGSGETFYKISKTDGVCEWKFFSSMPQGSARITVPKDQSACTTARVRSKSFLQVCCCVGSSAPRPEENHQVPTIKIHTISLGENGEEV

Rattus norvegicus = species on record: Rattus norvegicus; assay: Inhibition of quipazine-induced head twitches in rats after 2 hrs of pretreatment; assay type: functional
Procedure, shortened: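 Test drug was given sc or po to rats 2 or 24 h before quipazine (15 µmol/kg, sc). Head twitches were counted 30-40 min after quipazine, at least four animals per dose. Counts were expressed as percent of a quipazine-only control group.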

D(2) dopamine receptor = D(2) dopamine receptor (Rattus norvegicus, UniProt P61169); assay: Displacement of [3H]spiperone from dopamine D2 receptors in rat striatal membranes; assay type: cell membranes, Membrane; procedure, shortened: as §1
[3] = Rattus norvegicus, read-out: ED50

Chain of D(2) dopamine receptor (P61169 whole entry): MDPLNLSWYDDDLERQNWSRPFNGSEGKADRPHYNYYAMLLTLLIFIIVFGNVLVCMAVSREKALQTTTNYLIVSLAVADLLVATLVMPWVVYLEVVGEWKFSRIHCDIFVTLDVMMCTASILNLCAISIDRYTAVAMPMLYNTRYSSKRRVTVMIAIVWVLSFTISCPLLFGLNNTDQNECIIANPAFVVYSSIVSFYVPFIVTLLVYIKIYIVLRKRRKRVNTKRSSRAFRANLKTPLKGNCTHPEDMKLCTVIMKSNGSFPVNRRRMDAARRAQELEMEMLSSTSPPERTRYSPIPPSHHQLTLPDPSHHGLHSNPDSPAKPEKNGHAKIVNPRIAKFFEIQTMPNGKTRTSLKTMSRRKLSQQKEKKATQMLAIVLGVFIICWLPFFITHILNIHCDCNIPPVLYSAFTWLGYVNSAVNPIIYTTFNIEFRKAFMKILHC

Row | Structure (SMILES) | IC50 [1] [µM] | IC50 [2] [µM] | IC50 (D(2) dopamine receptor) [µM] | ED50 (Rattus norvegicus; [3]) [µmol/kg] | ED50 (Rattus norvegicus) [µM/kg]
1 | Fc1ccc(C2CC(N3CCN(CCN4CCCN=C4S)CC3)c3ccc(F)cc32)cc1.O=C(O)/C=C\C(=O)O.O=C(O)/C=C\C(=O)O (configuration not stated) | 0.0017 | 0.11 | 0.22 | 0.039 | –
2 | O=C(O)/C=C\C(=O)O.O=C(O)/C=C\C(=O)O.OCCN1CCN(C2CC(c3ccc(F)cc3)c3cc(C(F)(F)F)ccc32)CC1 (configuration not stated) | 0.0089 | 0.38 | – | 1 | –
3 | Cc1ccc2c(c1)C(c1ccc(F)cc1)CC2N1CCN(CCO)CC1.O=C(O)/C=C\C(=O)O.O=C(O)/C=C\C(=O)O (configuration not stated) | 0.012 | 0.27 | 1.1 | > 2.1 | –
4 | Cc1nc2sccn2c(=O)c1CCN1CCN(C2CC(c3ccc(F)cc3)c3cc(Cl)ccc32)CC1.O=C(O)/C=C\C(=O)O.O=C(O)/C=C\C(=O)O (configuration not stated) | 0.019 | 0.024 | 0.065 | 1.9 | –
5 | O=C(O)/C=C\C(=O)O.O=C(O)/C=C\C(=O)O.Oc1nc2ccccc2n1CCN1CCN(C2CC(c3ccc(F)cc3)c3cc(Cl)ccc32)CC1 (configuration not stated) | 0.0056 | 0.066 | 0.11 | 0.21 | –
6 | O=C(O)/C=C\C(=O)O.O=C(O)/C=C\C(=O)O.O=C1NCCN1CCCN1CCN(C2CC(c3ccc(F)cc3)c3cc(Cl)ccc32)CC1 (configuration not stated) | 0.01 | 0.073 | 0.16 | 0.91 | –
7 | O=C(O)/C=C\C(=O)O.O=C(O)/C=C\C(=O)O.O=c1[nH]c2ccccc2c(=O)n1CCN1CCN(C2CC(c3ccc(F)cc3)c3cc(Cl)ccc32)CC1 (configuration not stated) | 0.0038 | 0.078 | 0.093 | > 3.3 | –
8 | O=C(O)/C=C\C(=O)O.O=C(O)/C=C\C(=O)O.OCCN1CCN(C2CC(c3ccc(F)cc3)c3cccc(Cl)c32)CC1 (configuration not stated) | 0.015 | 0.038 | 0.046 | 1.3 | –
9 | Cl.Cl.O=C1OCCN1CCN1CCN(C2CC(c3ccc(F)cc3)c3cc(Cl)ccc32)CC1 (configuration not stated) | 0.023 | 0.14 | 0.55 | 2 | –
10 | Cl.Cl.O=C1CCCN1CCN1CCN(C2CC(c3ccc(F)cc3)c3cc(Cl)ccc32)CC1 (configuration not stated) | 0.01 | 0.37 | 0.5 | 2.7 | –
11 | OCCN1CCN(C2CC(c3ccc(F)cc3)c3cc(F)ccc32)CC1 (configuration not stated) | 0.021 | 0.15 | 1.1 | – | 0.35
12 | OCCN1CCN(C2CC(c3ccc(F)cc3)c3ccc(Cl)cc32)CC1 (configuration not stated) | 0.0026 | 0.026 | 0.02 | 0.039 | –
13 | OCCN1CCN(C2CC(c3ccc(F)cc3)c3c(Cl)cccc32)CC1 (configuration not stated) | 0.04 | 0.03 | 0.22 | 0.82 | –
14 | O=C1NCCN1CCN1CCN(C2CC(c3ccc(F)cc3)c3cc(Cl)ccc32)CC1 (configuration not stated) | 0.0029 | 0.2 | – | 0.34 | –
15 | Cl.Cl.Fc1ccc(C2CC(N3CCN(CCN4CCCNC4=S)CC3)c3ccc(F)cc32)cc1 (racemic) | 0.042 | – | 2.9 | – | –
16 | O=C(O)/C=C\C(=O)O.O=C(O)/C=C\C(=O)O.O=C1NCCCN1CCN1CCN(C2CC(c3ccc(F)cc3)c3cc(F)ccc32)CC1 (single isomer, unassigned; (-)) | 0.057 | – | 4 | – | –
17 | Cl.Cl.OCCN1CCN(C2CC(c3ccc(F)cc3)c3cc(Cl)ccc32)CC1 (stereo in doubt; 10) | 0.025 | 0.23 | – | – | 0.23
18 | Cl.Cl.Fc1ccc(C2CC(N3CCN(CCN4CCCNC4=S)CC3)c3ccc(Cl)cc32)cc1 (stereo in doubt; (+)-39) | 0.021 | 0.35 | 0.49 | – | –

Further lines, with some results ahead:

Row | IC50 [1] [µM] | IC50 [2] [µM] | IC50 (D(2) dopamine receptor) [µM] | Structure (SMILES) | ED50 (Rattus norvegicus; [3]) [µmol/kg] | ED50 (Rattus norvegicus) [µM/kg]
19 | 0.015 | 0.18 | – | CC(C)N1CCN(CCN2CCN(C3CC(c4ccc(Cl)cc4)c4cc(Cl)ccc43)CC2)C1=O.O=C(O)/C=C\C(=O)O (configuration not stated) | 2.9 | –
20 | 0.026 | 0.97 | – | CC(C)N1CCN(CCN2CCN(C3CC(c4cccc(F)c4)c4cc(Cl)ccc43)CC2)C1=O.O=C(O)/C=C\C(=O)O (configuration not stated) | – | –
21 | 0.011 | 0.06 | – | Cc1ccc(C2CC(N3CCN(CCN4CCN(C(C)C)C4=O)CC3)c3ccc(Cl)cc32)cc1.O=C(O)/C=C\C(=O)O (configuration not stated) | > 3.5 | –
22 | 0.0028 | 0.6 | – | CN1CCN(CCN2CCN(C3CC(c4ccc(F)cc4)c4cc(Cl)ccc43)CC2)C1=O.O=C(O)/C=C\C(=O)O (configuration not stated) | 0.093 | –
23 | 0.0035 | 0.67 | – | CC(C)N1CCN(CCN2CCN(C3CC(c4ccccc4F)c4cc(Cl)ccc43)CC2)C1=O.O=C(O)/C=C\C(=O)O.O=C(O)/C=C\C(=O)O (configuration not stated) | 2.1 | –
24 | 0.003 | 0.12 | 0.45 | Cc1ccc2c(c1)C(c1ccc(F)cc1)CC2N1CCN(CCN2CCN(C(C)C)C2=O)CC1.O=C(O)/C=C\C(=O)O.O=C(O)/C=C\C(=O)O (configuration not stated) | 0.2 | –
25 | 0.0037 | 0.37 | – | CC(C)N1CCN(CCN2CCN(C3CC(c4ccc(F)cc4)c4cc(C(F)(F)F)ccc43)CC2)C1=O.O=C(O)/C=C\C(=O)O.O=C(O)/C=C\C(=O)O (configuration not stated) | 0.13 | –
26 | 0.0099 | 0.51 | – | CC(C)N1CCN(CCN2CCN(C3CC(c4ccccc4)c4cc(Cl)ccc43)CC2)C1=O.O=C(O)/C=C\C(=O)O.O=C(O)/C=C\C(=O)O (configuration not stated) | 1 | –
27 | 0.0026 | 0.24 | – | CCN1CCN(CCN2CCN(C3CC(c4ccc(F)cc4)c4cc(Cl)ccc43)CC2)C1=O.O=C(O)/C=C\C(=O)O.O=C(O)/C=C\C(=O)O (configuration not stated) | 0.042 | –
28 | 0.0064 | 0.27 | – | CC(C)N1CCN(CCN2CCN(C3CC(c4ccc(F)cc4)c4cc(Br)ccc43)CC2)C1=O.O=C(O)/C=C\C(=O)O.O=C(O)/C=C\C(=O)O (configuration not stated) | 0.098 | –
29 | 0.044 | 0.31 | – | O=C(O)/C=C\C(=O)O.O=C(O)/C=C\C(=O)O.O=C1N(CCN2CCN(C3CC(c4ccc(F)cc4)c4cc(Cl)ccc43)CC2)CCN1c1ccccc1 (configuration not stated) | > 6.7 | –
30 | 0.0061 | 0.71 | – | O=C(O)/C=C\C(=O)O.O=C(O)/C=C\C(=O)O.O=C1N(CCO)CCN1CCN1CCN(C2CC(c3ccc(F)cc3)c3cc(Cl)ccc32)CC1 (configuration not stated) | 1.1 | –
31 | 0.0015 | 0.17 | 0.093 | Fc1ccc(C2CC(N3CCN(CCN4CCCN=C4S)CC3)c3ccc(Cl)cc32)cc1.O=C(O)/C=C\C(=O)O.O=C(O)/C=C\C(=O)O (configuration not stated) | 0.048 | –
32 | 0.004 | 0.25 | – | CSc1ccc2c(c1)C(c1ccc(F)cc1)CC2N1CCN(CCN2CCN(C(C)C)C2=O)CC1 (configuration not stated) | > 3.4 | –
33 | 0.0039 | 0.26 | – | CC(C)N1CCN(CCN2CCN(C3CC(c4ccc(F)cc4)c4cc(Cl)ccc43)CC2)C1=O.O=C(O)/C=C\C(=O)O.O=C(O)/C=C\C(=O)O (stereo in doubt; 20) | – | 0.06
34 | 0.12 | – | 1.7 | O=C(O)/C=C\C(=O)O.O=C(O)/C=C\C(=O)O.O=C1NCCCN1CCN1CCN(C2CC(c3ccc(F)cc3)c3cc(Cl)ccc32)CC1 (stereo in doubt; (+)-41) | – | –
